Here are results for ten molecules from ChEMBL document CHEMBL1132148, “Synthesis and biological activity of (hydroxymethyl)- and (diethylaminomethyl)benzopsoralens” (J Med Chem, 1999).

The structures appear in SMILES notation. Activity calls are given as the source filed them. No cut-off for these calls is given here.

Experiment [1] is described as follows: The IC50-UVA is the dose of UVA light which in the presence of fixed drug concentration (20 uM) is necessary to induce a 50% inhibition of DNA synthesis by incubation at the ground state by keeping mammalian cells in the dark. The class given is functional. In a few lines:
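Ehrlich cells (Lettré strain) at 2 × 10^7 cells·mL-1 in PBS were irradiated with increasing UVA doses in the presence of 20 μM compound, with final DMSO ≤0.5%. Then 10^6 cells were labelled with 40 kBq·mL-1 [3H]thymidine for 30 min at 37 °C. Incorporation is given as % of untreated control, and IC50-UVA is the UVA dose (kJ·m-2) giving 50% inhibition.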

Experiment [2] in a line: The IC50-UVA is the dose of UVA light which in the presence of fixed drug concentration (20 uM) is necessary to induce a 50% inhibition of clonal growth by incubation at the ground state by keeping mammalian cells in the dark. The class given is functional. In short, it runs like this: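 HeLa cells were grown in F-12 Ham with 5% FCS at 37 °C under 5% CO2, seeded at 1.5–2 × 10^5 and given 20 μM compound after 24 h. Cells had 15 min of dark uptake, then increasing UVA doses. Afterwards 200 cells were replated in 10% FCS medium for 7 days and colonies of ≥50 cells were counted. Clonal efficiency is colonies over cells seeded. IC50-UVA is the UVA dose giving 50% inhibition.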

A short description of experiment [3]: The IC50-dark is the drug concentration necessary to induce a 50% inhibition of DNA synthesis by incubation at the ground state by keeping mammalian cells in the dark. In kind it is functional. In a few lines:
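Ehrlich cells (Lettré strain) in PBS received compound at room temperature without irradiation, with final DMSO ≤0.5%. They were then held 30 min at 37 °C in the dark with 40 kBq·mL-1 [3H]thymidine. DNA-incorporated radioactivity is expressed as % of untreated controls, and IC50 is the concentration giving 50% inhibition.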

Experiment [4] is filed under the species Cavia porcellus. Put plainly: Phototoxicity on guinea pig skin was calculated at concentration of 30 uM.cm-2 and UVA light dose 20 kJ.me-2.-- indicates no erythemia. The class given is functional, organism-based. In short, it runs like this:
(§1)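 Depilated albino guinea pigs (outbred Dunkin-Hartley) received test compounds topically as 4.5 mM methanol solutions and were then exposed to UVA. The read-out was erythema scoring.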

Experiment [5] in a line: The IC50-dark is the drug concentration necessary to induce a 50% inhibition of clonal growth by incubation at the ground state by keeping mammalian cells in the dark. The class given is functional. In short, it runs like this: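 HeLa cells seeded at 1.5–2 × 10^5 were exposed after 24 h to compound in serum-containing growth medium for 3 h at 37 °C under 5% CO2, in the dark and without UVA. Controls had 0.5% DMSO. Afterwards 200 cells were replated and grown 7 days, and colonies of ≥50 cells were counted. IC50 is the concentration halving clonal efficiency.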

The species named for experiment [6] is Cavia porcellus. Briefly: Phototoxicity on guinea pig skin was calculated at concentration of 30 uM.cm-2 and UVA light dose 5 kJ.me-2. ++++ medium erythemia. The class given is functional, organism-based. Particulars: in the assay text read “strong erythema with edema” for “medium erythemia”. In a few lines: as §1
Experiment [7] is filed under the species Cavia porcellus. Put plainly: Phototoxicity on guinea pig skin was calculated at concentration of 4 uM.cm-2 and UVA light dose 5 kJ.me-2.+-- barely erythemia. The class given is functional, organism-based. In a few lines: as §1
For experiment [8], the species on record is Cavia porcellus. Put plainly: Phototoxicity on guinea pig skin was calculated at concentration of 2 uM.cm-2 and UVA light dose 5 kJ.me-2.-- indicates no erythemia. The class given is functional, organism-based. In a few lines: as §1

Consider `O=c1oc2cc3oc4ccccc4c3cc2cc1CO`, for which the IC50 in experiment [1] is 16.8 kJ m**-2; in experiment [2], 1.06 kJ m**-2; in experiment [3] it was above 30 µM; in experiment [5], above 30 µM. Also, the Intensity of erythemia result in the experiment listed under Cavia porcellus [4] was “no erythemia”.
`COc1c2occc2cc2ccc(=O)oc12` [METHOXSALEN]: the Intensity of erythemia result in the experiment filed under Cavia porcellus [6] was “Active”. Also, the IC50 is 3.59 kJ m**-2 in experiment [1], 1.23 kJ m**-2 in experiment [2], above 30 µM in experiment [3] and above 30 µM in experiment [5]. In addition, the Intensity of erythemia result in the experiment filed under Cavia porcellus [7] is “Partially active”. Besides, the Intensity of erythemia entry in the experiment listed under Cavia porcellus [8] is “inactive”.
Turning to `CCN(CC)Cc1c2ccc(=O)oc2cc2oc3ccccc3c12`, the IC50 in experiment [1] was above 30 kJ m**-2; in experiment [2], above 30 kJ m**-2; in experiment [3], above 30 µM; in experiment [5], above 30 µM. The Intensity of erythemia entry in the experiment listed under Cavia porcellus [4] is “no erythemia”.
With `CCN(CC)Cc1cc2cc3c(cc2oc1=O)oc1ccccc13`, the IC50 in experiment [1] was above 30 kJ m**-2; in experiment [2], above 30 kJ m**-2; in experiment [3], above 30 µM; in experiment [5] it was above 30 µM. Further, in the experiment filed under Cavia porcellus [4], the Intensity of erythemia result was “no erythemia”.
Take `O=c1ccc2cc3c(oc4ccccc43)c(CO)c2o1`: the IC50 amounted to 0.97 kJ m**-2 in experiment [1], 0.19 kJ m**-2 in experiment [2], 3 µM in experiment [3] and 6.8 µM in experiment [5]. Besides, in the experiment listed under Cavia porcellus [4], the Intensity of erythemia result is “no erythemia”.
`Cc1cc(=O)oc2cc3oc4cc(CO)ccc4c3cc12`: the IC50 in experiment [1] is 0.48 kJ m**-2; in experiment [2] it was 0.16 kJ m**-2; in experiment [3] it was above 30 µM; in experiment [5], above 30 µM. The Intensity of erythemia result in the experiment listed under Cavia porcellus [4] was “no erythemia”.
Turning to `O=c1ccc2c(CO)c3c(cc2o1)oc1ccccc13`, the IC50 stood at 8.3 kJ m**-2 in experiment [1], 0.23 kJ m**-2 in experiment [2], 10.9 µM in experiment [3] and 25 µM in experiment [5]. Besides, the Intensity of erythemia result in the experiment listed under Cavia porcellus [4] is “no erythemia”.
Take `CCN(CC)Cc1c2oc(=O)ccc2cc2c1oc1ccccc12`: the IC50 in experiment [1] came to 9.3 kJ m**-2; in experiment [2] it was 0.65 kJ m**-2; in experiment [3], 10.7 µM; in experiment [5] it was 10.7 µM. In addition, the Intensity of erythemia entry in the experiment filed under Cavia porcellus [4] was “no erythemia”.
For `CCN(CC)Cc1ccc2c(c1)oc1cc3oc(=O)cc(C)c3cc12`, the IC50 in experiment [1] was 2.22 kJ m**-2; in experiment [2] it was 1.83 kJ m**-2; in experiment [3], above 30 µM; in experiment [5], above 30 µM. In addition, in the experiment filed under Cavia porcellus [4], the Intensity of erythemia result is “no erythemia”.
As for `O=c1cc(CO)c2cc3c(cc2o1)oc1ccccc13`, the IC50 in experiment [1] was determined as 0.67 kJ m**-2; in experiment [2] it was 0.11 kJ m**-2; in experiment [3], 0.94 µM; in experiment [5], 3.8 µM. The Intensity of erythemia result in the experiment filed under Cavia porcellus [4] was “no erythemia”.
